Screening results as filed in PubChem.
M18AAP inhibitor: PfM18AAP inhibitors, malaria aminopeptidase, primary screen, biochemical, QFRET, recombinant enzyme. 1.2% of 290,000 active. M18 aspartyl aminopeptidase (Plasmodium falciparum 3D7). H-Glu-NHMec fluorogenic cleavage. inhibition, % at 7.35 µM;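 active = inhibition above the campaign mean inhibition over all tested compounds plus 3 SD, cut at about 28% in these data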
PfG6PD inh: PfG6PD enzyme inhibitors, primary screen, biochemical, fluorescence intensity, uHTS | glucose-6-phosphate dehydrogenase-6-phosphogluconolactonase (Plasmodium falciparum 3D7) | PfGluPho enzyme, NADPH resazurin-diaphorase fluorescence | inhibition, % at 20 µM | 0.78% of 350,000 active | AID 504690, 2011;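 active = inhibition reaching at least a set limit at 20 µM in the primary screen, cut at about 59% in these data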
Apaf1 inhib: inhibitors of human Apaf-1 apoptosome, primary screen, biochemical, DEVD-Rh110 fluorescence, uHTS. reconstituted apoptosome caspase-3 activity. 0.71% of 330,000 active. inhibition, % at 20 µM. AID 489030, 2010; active = inhibition of at least 40% at 20 µM
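Material: reconstituted apoptosome with Apaf-1, cytochrome c, caspase-9, procaspase-3, dATP; medium: pH 7.5 Hepes buffer with CHAPS, BSA, DTT; also added: cytochrome c and DEVD-Rh110 substrate; timing: 30 min plus 50 min, RT; signal: Rh110 fluorescence intensity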
UBC13 polyUb: UBC13 polyubiquitin chain formation inhibitors, primary screen, biochemical, TR-FRET, uHTS; Ubiquitin-conjugating enzyme E2 N (Homo sapiens), P61088; inhibition, % at 20 µM; 0.47% of 330,000 active; in the data active = inhibition above about 45%, passing the limit was not always enough
EBNA-1 inh: EBNA-1 DNA-binding inhibitors, primary screen, biochemical, fluorescence polarization; inhibition, % at 14.8 µM; 0.34% of 300,000 active; AID 1950, 2009; in the data active = inhibition above about 28%
ZTA counter: ZTA (EBV) inhibition in EBNA-1 counter-screen | inhibition, % at 11 µM | 0.15% of 320,000 active | ZTA-DNA binding, fluorescence polarization | P03206; in the data active = inhibition above about 33%
ZTA inh confirm: EBV Zta binding to ZRE DNA, inhibitors, confirmation, biochemical, fluorescence polarization, triplicate. shares compounds with ZTA counter. inhibition, % at 11.1 µM. 30% of 320 active;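 active = mean inhibition across triplicate runs above the hit threshold derived for the original primary screen, cut at about 33% in these data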
EBNA-1 counter: EBNA-1 DNA-binding inhibition, counter-screen for ZTA inhibitor project, biochemical, fluorescence polarization; shares compounds with ZTA counter; inhibition, % at 14.8 µM; 320 tested, under 10 active; AID 2362, 2010; call rule not given here
Each line names hits and unclear results; the compound was inactive in the other large screens (follow-up assays come after a bar, where shown). Sampled rows, rich in hits. Any-hit rate of the full collection: about 2.9%.

Cn1nc(-c2ccc(Cl)cc2)nc2c(=O)n(C)c(=O)nc1-2	Apaf1 inhib 99, ZTA counter 49 (no result: PfG6PD inh) | ZTA inh confirm 82 | EBNA-1 counter inactive
O=C(/C=C/c1ccco1)NC(=S)Nc1ccc(C(=O)O)cc1	M18AAP inhibitor 29, ZTA counter 54 | ZTA inh confirm 38 | EBNA-1 counter inactive
CC1(C)CC(=O)C2=C(C1)OC(N)=C(C#N)C2c1ccccc1[N+](=O)[O-] (stereo unspecified)	ZTA counter 129 | ZTA inh confirm inactive | EBNA-1 counter inactive
CCn1c(CSc2n[nH]c(N)n2)nc2cc(C(=O)O)ccc21	ZTA counter 34 | ZTA inh confirm 39 | EBNA-1 counter inactive
Cc1n[nH]c(C)c1NC(=O)CN1CCN(S(=O)(=O)c2ccc(C(F)(F)F)cc2)CC1	none (no result: M18AAP inhibitor, Apaf1 inhib, UBC13 polyUb, EBNA-1 inh, ZTA counter)
COc1ccc(OCC(=O)NCCNC(=O)c2ccccn2)cc1	none
O=C(NN=Cc1c(O)ccc2ccccc12)c1ccncc1	none (no result: M18AAP inhibitor, Apaf1 inhib, UBC13 polyUb, EBNA-1 inh, ZTA counter)
O=C(COC(=O)c1ccc(NS(=O)(=O)c2ccc(F)c(F)c2)cc1)NCC1CCCO1 (stereo unspecified)	none
O=C(N/N=C/c1ccncc1)c1cc2ccccc2o1	none
O=C(NC1CCCCCCC1)c1ccc2c(c1)OCO2	none
CCNc1ccc2noc3c2c1C(=O)c1ccccc1-3	ZTA counter 63 | ZTA inh confirm inactive | EBNA-1 counter inactive
COC(=O)CSC1=C(C#N)C(c2ccccc2F)CC(=O)N1 (stereo unspecified)	none (no result: M18AAP inhibitor)
COc1ccc(Sc2nc3ccccc3n3c(C(F)(F)F)nnc23)cc1	ZTA counter 47 | ZTA inh confirm inactive | EBNA-1 counter inactive
Cc1ccc(-n2nc(C(=O)NCc3ccco3)c3c4ccccc4n(C)c3c2=O)cc1	ZTA counter 45 | ZTA inh confirm inactive | EBNA-1 counter inactive
CCS(=O)(=O)NCc1ccc2c(c1)cc(C)n2C	none
O=C(CCCN1C(=O)/C(=C\c2ccco2)SC1=S)Nc1ccc(O)cc1C(=O)O	ZTA counter 53 | ZTA inh confirm inactive | EBNA-1 counter inactive
COCCCN(C(=O)c1cc2c(s1)CCCCC2)c1c(N)n(Cc2ccccc2)c(=O)[nH]c1=O	ZTA counter 162 (no result: M18AAP inhibitor) | ZTA inh confirm inactive | EBNA-1 counter inactive
O=C(CCCCCN1C(=O)CCC1=O)Nc1ccc2c(c1)OCCO2	ZTA counter 34 | ZTA inh confirm inactive | EBNA-1 counter inactive
CN(Cc1ccccc1)C(=O)c1[nH]cnc1C(=O)Nc1ccon1	none (no result: M18AAP inhibitor, EBNA-1 inh)
Cc1ccccc1OCCNC(=O)/C=C/c1ccccc1	ZTA counter 129 | ZTA inh confirm inactive | EBNA-1 counter inactive
O=C(O)c1cc(Cl)c(Cl)cc1C(=O)N(Cc1ccccc1)Cc1ccccc1	none
CC(=O)N1CCN(C(=O)Cn2c(=O)oc3ccccc32)CC1	none
CN(C(=O)c1cccc(C#N)c1)c1nnc(C2CCCO2)s1 (stereo unspecified)	ZTA counter 110 | ZTA inh confirm inactive | EBNA-1 counter inactive
CC(C)(C(=O)Nc1nccs1)c1ccccc1	ZTA counter 40 | ZTA inh confirm inactive | EBNA-1 counter inactive
O=C(COc1ncnc2sccc12)NC1CCS(=O)(=O)C1 (stereo unspecified)	none
COc1cccc(NS(=O)(=O)c2ccc3c(c2)C2C=CCC2C(c2ccc(C(=O)O)cc2)N3)c1 (stereo unspecified)	ZTA counter 38 (no result: Apaf1 inhib, UBC13 polyUb) | ZTA inh confirm inactive | EBNA-1 counter inactive
Cc1ccsc1CN(C)C(=O)CN1C(=O)NC(c2ccccc2)(c2ccccc2)C1=O	none (no result: M18AAP inhibitor, EBNA-1 inh)
CCSC1=C(C#N)C(c2ccccc2Cl)CC(=O)N1 (stereo unspecified)	none
CCCCNc1c(-c2ccc(SC(C)CC)c(OC)c2)nc2ccc(C)cn12 (stereo unspecified)	none (no result: M18AAP inhibitor)
CC(On1c(-c2ccccc2)nc2ccc(Cl)cc21)C(=O)O (stereo unspecified)	none
O=C(Nc1ccc(N2CCN(C(=O)c3ccccc3F)CC2)cc1)c1cncc(Br)c1	none
O=c1ncc(F)c[nH]1	none (no result: M18AAP inhibitor, PfG6PD inh, Apaf1 inhib, UBC13 polyUb)
COc1ccc(Nc2nc(C)nc3c2oc2ccccc23)c(OC)c1	ZTA counter 39 | ZTA inh confirm inactive | EBNA-1 counter inactive
CCN1CCc2c(sc(NC(=O)Nc3ccc(Cl)c(Cl)c3)c2C(N)=O)C1	none (no result: Apaf1 inhib, UBC13 polyUb)
CC1(C)OC2OC3C(CNCCO)OC(c4ccccc4)OC3C2O1 (stereo unspecified)	none (no result: M18AAP inhibitor, Apaf1 inhib, UBC13 polyUb, EBNA-1 inh, ZTA counter)
COc1ccc2nc(SCC(=O)Nc3cc(C)on3)c(C#N)cc2c1	ZTA counter 50 | ZTA inh confirm inactive | EBNA-1 counter inactive
O=C(Nn1c(C2CCC2)nc2ccccc2c1=O)c1cccs1	ZTA counter 34 | ZTA inh confirm inactive | EBNA-1 counter inactive
C/C=C\C=C\C(=O)N1CC2(CC(c3cccc(NC(=O)CC)c3)=NO2)C[C@H]1C(N)=O (stereo partly specified)	ZTA counter 35 (no result: M18AAP inhibitor) | ZTA inh confirm inactive | EBNA-1 counter inactive
NS(=O)(=O)c1ccc(NC(=O)c2cccc(N3C(=O)c4ccccc4C3=O)c2)cc1	ZTA counter 61 | ZTA inh confirm 58 | EBNA-1 counter inactive
O=C(COc1ccc(S(=O)(=O)NC2CCCCC2)cc1Cl)NCC1CCCO1 (stereo unspecified)	ZTA counter 152 | ZTA inh confirm inactive | EBNA-1 counter inactive
Cc1ccc(-c2nn(-c3ccccc3)cc2C(=O)O)o1	ZTA counter 37 (no result: PfG6PD inh) | ZTA inh confirm inactive | EBNA-1 counter inactive
C#CCOCCOCCOCCNc1nc(N2CCN(C(=O)CCCCCCCCCCNC(=O)[C@H](CCCCN)n3cc(C[C@@H](C)CC)nn3)CC2)nc(N2CCN(C(=O)CCCCCCCCCCNC(=O)[C@@H]([C@H](C)O)n3cc(C)nn3)CC2)n1	Apaf1 inhib 58, UBC13 polyUb 118, ZTA counter 50 (no result: M18AAP inhibitor) | ZTA inh confirm inactive | EBNA-1 counter inactive
CCCC(=O)Nc1ccc2oc(-c3cccnc3)nc2c1	ZTA counter 45 | ZTA inh confirm inactive | EBNA-1 counter inactive
